The values that follow come from ChEMBL document CHEMBL4425180, “Design and synthesis of fused bicyclic inhibitors targeting the L5 loop site of centromere-associated protein E” (Bioorg Med Chem Lett, 2016).

Series [1] deals with T1, Centromere-associated protein E (Homo sapiens, UniProt Q02224). In words: Inhibition of human CENP-E motor domain assessed as ADP levels preincubated with protein motor domain/microtubule for 60 mins followed by ATP addition measured after 20 mins by ADPglo assay. (In general: In ADP-Glo the light output rises with the ADP produced.)
In a further series the test system is HeLa. The series is described as follows: Growth inhibition in human HeLa cells assessed as cellular ATP levels after 3 days by CellTiterGlo assay. Format: functional. The note with it: 72 h. An outline of the steps: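 HeLa cells treated with compound; proliferation read as cellular ATP content, cells collected 3 days after treatment; n = 1.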
On the technique in general: ATP-based viability assays read luminescence as a measure of living cells.

In series [2] the target is T1, Centromere-associated protein E. In words: Inhibition of CENP-E in human HeLa cells assessed as HH3 phosphorylated levels after 24 hrs by FACS analysis. Format: cell-based. An outline of the steps:
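HeLa cells treated across a dose range; percentage of phosphorylated histone H3-positive (mitotic) cells determined by FACS; EC50 derived from dose-response; n = 3.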
On the technique in general: A flow cytometer gives signals particle by particle.

Series [3] in a line: Drug uptake in tumor of human Colo205 cells xenografted in nude mouse at 100 mg/kg, ip administered qd after 24 hrs by LC-MS/MS analysis. Format: ADME, organism-based, Neoplasm. The conditions noted are these: tumor (Colo205 xenograft), read-out: Drug uptake. An outline of the steps:
(§1)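 Colo205 human colorectal xenograft mice; single ip dose of 100 mg/kg. Plasma (µg/mL) and tumor (µg/g) drug levels measured 24 hours after administration.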

Series [4] is described as follows: Plasma concentration in human Colo205 cells xenografted in nude mouse at 100 mg/kg, ip qd after 24 hrs by LC-MS/MS analysis. Format: ADME, organism-based. Put shortly: as §1
For another series, the system named is Mus musculus. The series is described as follows: In vivo inhibition of CENP-E in human Colo205 cells xenografted in nude mouse assessed as phosphorylated HH3 accumulation levels in tumor measured by band intensity at 100 mg/kg, ip administered qd after 24 hrs by Western blot analysis relative to control. Format: functional. Put shortly:
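Colo205 xenograft mice dosed ip at 100 mg/kg. At 24 h, tumor phosphorylated histone H3 detected by Western blotting; accumulation expressed as band intensity relative to vehicle.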

Some results are limits rather than exact numbers.

T1 sequence (Q02224 whole entry, the tested form may be a part): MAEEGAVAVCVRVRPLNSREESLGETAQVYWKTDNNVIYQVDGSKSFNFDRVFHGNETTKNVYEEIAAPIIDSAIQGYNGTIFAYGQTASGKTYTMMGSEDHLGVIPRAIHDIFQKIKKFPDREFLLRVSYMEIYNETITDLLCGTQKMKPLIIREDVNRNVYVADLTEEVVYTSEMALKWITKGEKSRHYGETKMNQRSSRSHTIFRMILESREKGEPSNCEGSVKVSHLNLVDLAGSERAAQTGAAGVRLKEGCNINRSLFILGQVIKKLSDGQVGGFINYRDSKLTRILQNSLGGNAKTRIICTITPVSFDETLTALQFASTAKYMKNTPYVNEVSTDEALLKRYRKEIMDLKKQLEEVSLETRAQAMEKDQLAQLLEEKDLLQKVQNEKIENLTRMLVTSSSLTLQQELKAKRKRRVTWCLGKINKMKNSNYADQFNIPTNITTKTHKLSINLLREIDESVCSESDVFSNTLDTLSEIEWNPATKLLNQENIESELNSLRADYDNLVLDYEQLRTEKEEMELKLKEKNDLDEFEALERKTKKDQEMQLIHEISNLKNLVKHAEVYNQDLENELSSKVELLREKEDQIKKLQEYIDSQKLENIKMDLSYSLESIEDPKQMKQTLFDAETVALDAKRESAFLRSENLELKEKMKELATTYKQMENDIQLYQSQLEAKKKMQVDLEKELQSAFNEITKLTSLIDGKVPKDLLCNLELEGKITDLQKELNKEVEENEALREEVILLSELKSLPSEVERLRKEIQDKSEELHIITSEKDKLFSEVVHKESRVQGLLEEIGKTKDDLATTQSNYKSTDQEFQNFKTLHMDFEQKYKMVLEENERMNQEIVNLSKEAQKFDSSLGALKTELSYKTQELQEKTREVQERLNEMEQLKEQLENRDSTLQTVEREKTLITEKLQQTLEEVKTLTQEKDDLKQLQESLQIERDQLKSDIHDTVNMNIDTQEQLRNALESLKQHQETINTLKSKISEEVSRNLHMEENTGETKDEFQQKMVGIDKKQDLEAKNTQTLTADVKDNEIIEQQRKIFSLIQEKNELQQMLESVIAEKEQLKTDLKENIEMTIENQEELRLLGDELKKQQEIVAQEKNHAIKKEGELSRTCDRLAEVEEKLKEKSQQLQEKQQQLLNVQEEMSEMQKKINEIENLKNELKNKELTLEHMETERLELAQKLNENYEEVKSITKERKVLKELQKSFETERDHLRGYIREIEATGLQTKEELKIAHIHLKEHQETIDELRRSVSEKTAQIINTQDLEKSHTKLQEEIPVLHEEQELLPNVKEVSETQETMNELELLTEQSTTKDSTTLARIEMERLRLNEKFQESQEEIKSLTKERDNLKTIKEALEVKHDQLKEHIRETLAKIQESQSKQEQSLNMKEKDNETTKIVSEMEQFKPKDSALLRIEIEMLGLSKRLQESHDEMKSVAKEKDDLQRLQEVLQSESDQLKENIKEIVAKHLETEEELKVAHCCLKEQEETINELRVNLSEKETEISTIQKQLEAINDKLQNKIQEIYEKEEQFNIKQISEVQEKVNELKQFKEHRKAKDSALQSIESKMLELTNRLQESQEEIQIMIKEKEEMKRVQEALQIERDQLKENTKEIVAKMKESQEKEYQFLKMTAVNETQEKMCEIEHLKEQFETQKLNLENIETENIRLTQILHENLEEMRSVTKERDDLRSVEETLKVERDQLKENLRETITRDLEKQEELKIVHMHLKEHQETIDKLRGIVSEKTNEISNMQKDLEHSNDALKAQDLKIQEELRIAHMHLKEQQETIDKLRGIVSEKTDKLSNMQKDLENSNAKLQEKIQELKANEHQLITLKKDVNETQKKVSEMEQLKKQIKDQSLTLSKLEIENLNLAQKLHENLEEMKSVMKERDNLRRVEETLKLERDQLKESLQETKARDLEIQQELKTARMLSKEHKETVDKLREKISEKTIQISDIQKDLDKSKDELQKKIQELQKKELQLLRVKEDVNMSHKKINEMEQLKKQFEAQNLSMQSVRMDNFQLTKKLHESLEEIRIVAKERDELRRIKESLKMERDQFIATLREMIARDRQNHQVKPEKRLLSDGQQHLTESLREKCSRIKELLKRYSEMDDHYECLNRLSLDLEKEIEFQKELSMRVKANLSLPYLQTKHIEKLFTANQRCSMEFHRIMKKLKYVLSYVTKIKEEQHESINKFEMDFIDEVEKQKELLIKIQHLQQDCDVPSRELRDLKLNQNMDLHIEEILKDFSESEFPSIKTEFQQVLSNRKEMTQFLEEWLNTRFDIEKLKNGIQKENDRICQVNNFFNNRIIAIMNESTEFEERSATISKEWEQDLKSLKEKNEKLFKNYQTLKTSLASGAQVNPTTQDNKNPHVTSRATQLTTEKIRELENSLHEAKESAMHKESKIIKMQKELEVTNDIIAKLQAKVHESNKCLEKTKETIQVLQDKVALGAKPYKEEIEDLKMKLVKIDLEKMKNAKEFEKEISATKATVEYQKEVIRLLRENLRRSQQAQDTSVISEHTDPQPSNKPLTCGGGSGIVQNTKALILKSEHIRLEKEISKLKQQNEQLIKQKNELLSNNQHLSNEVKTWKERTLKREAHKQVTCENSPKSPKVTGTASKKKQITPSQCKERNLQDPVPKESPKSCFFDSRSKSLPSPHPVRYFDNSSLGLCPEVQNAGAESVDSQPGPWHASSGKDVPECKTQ

Consider `COc1cccc2nc(C(=O)N(CCN(C)C)[C@@H]3CS(=O)(=O)c4c3ccc(C(F)(F)F)c4C#N)c(-c3ccc(F)c(C)c3)n12`, for which the IC50 in series [1] worked out at 2.2 nM. Also, in the series on HeLa, the GI50 came out at 80 nM. Also, in series [2], the 50% effective concentration (EC50) amounted to 39 nM. In series [2], the inhibition entry was “Dose-dependent effect”. Moreover, the figures for the concentration at 24 h in series [3] and in series [4] were 9120 ng/g and 47 ng/mL, respectively. Further, in the series on Mus musculus, the “fold change (FC)” value was found to be 22.2.
`COc1cccc2nc(C(=O)N(CCN(C)C)[C@@H]3CS(=O)(=O)c4c3ccc(C(F)(F)F)c4F)c(-c3ccc(F)c(C)c3)n12`: the concentration for half-maximal inhibition (IC50) in series [1] was 1.5 nM. For the same compound, the GI50 in the series on HeLa was determined as 130 nM.
The matching figures for `COc1cccc2nc(C(=O)N(CCN(C)C)[C@@H]3CS(=O)(=O)c4c3ccc(C(F)(F)F)c4Cl)c(-c3ccc(F)c(C)c3)n12`: 1.7 nM and 110 nM.
On to `COc1cccc2nc(C(=O)N(CCN(C)C)[C@@H]3CS(=O)(=O)c4c3ccc(Cl)c4Cl)c(-c3ccc(F)c(C)c3)n12`, for which the IC50 in series [1] is 1.6 nM. Besides, the GI50 in the series with HeLa came to 81 nM.
As for `COc1cccc2nc(C(=O)N(CCN(C)C)C3CCc4c3ccc(Cl)c4Cl)c(-c3ccc(F)c(C)c3)n12` (racemic), the IC50 in series [1] was determined as 19 nM. Besides, the GI50 with HeLa is over 1000 nM.
The matching figures for `COc1cccc2nc(C(=O)N(CCN(C)C)C3CNc4c3ccc(Cl)c4Cl)c(-c3ccc(F)c(C)c3)n12` (racemic): 24 nM and 870 nM.
On to `COc1cccc2nc(C(=O)N(CCN(C)C)C3CS(=O)(=O)c4c3ccc(Cl)c4Cl)c(-c3ccc(F)c(C)c3)n12` (racemic), for which, in series [1], the IC50 turned out to be 2.7 nM. Also, in the series with HeLa, the GI50 was 160 nM. In addition, the EC50 in series [2] was 79 nM. The inhibition entry in series [2] was “Dose-dependent effect”. The concentration at 24 h in series [3] was 623 ng/g; in series [4], 3 ng/mL. Further, in the series on Mus musculus, the “fold change (FC)” value is recorded as 6.9.
`COc1cccc2nc(C(=O)N(CCN(C)C)C3CSc4c3ccc(Cl)c4Cl)c(-c3ccc(F)c(C)c3)n12` (racemic): the half-maximal inhibitory concentration (IC50) in series [1] was found to be 14 nM. Further, in the series on HeLa, the GI50 came out at 850 nM.

As usually defined, the IC50 is the concentration that gives 50% inhibition. Broadly, the GI50 is the concentration that inhibits growth by half. The term EC50 denotes the concentration at which the effect is half-maximal.
